Results on 39 compounds are retold here after ChEMBL document CHEMBL4513216, “Probing the Open Global Health Chemical Diversity Library for Multistage-Active Starting Points for Next-Generation Antimalarials” (ACS Infect Dis, 2020).

The data set is described as follows: Toxicity liver stage against HepG2, at 10uM. The data set is classed as cell-based. Also noted: test concentration 10 uM, cell line HepG2-A16-CD81EGFP. The note with it: human, HepG2-A16-CD81EGFP cells; read-out: INHIBITION
Put shortly: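 Uninfected HepG2-A16-CD81EGFP cells, 3 × 10^3 per well, 1536-well, plated on prespotted compound at 10 μM final, parasite-free screening media added to match infected plates; puromycin 10 μM positive, DMSO 0.5% negative; run in parallel with 48 h PbLuc assay at 37 °C, 5% CO2; viability by CellTiter-Glo luminescence, normalized to controls.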
As to `O=C(N[C@@H]1CNCCC[C@H]1O)c1ccc(OCCN2CCOCC2)cc1`, the cytotoxicity at 10 µM came to 3.11%.
Take `Cn1cncc1-c1nnc([C@H]2CCN(CC3CCCCC3)C2)o1`: the cytotoxicity at 10 µM was -4.65%.
With `CC[C@H]1CN(C(=O)C2CC2)CC[C@H]1CC(=O)NCCN1CCOCC1` the figure was -7.3%; with `Cc1ccc(Oc2ncccc2C(=O)N(C)CC2OCCO2)c(C)c1`, 3.54%.
In the case of `COc1ccc(C(=O)Nc2ccccc2C(C)C)c(OC)n1`, the cytotoxicity at 10 µM stood at 3.66%.
With `C[C@H]1C[C@H]2CN(C(=O)C3=CCCCC3)CC[C@H]2O1` the figure was 4.76%; with `CC(=O)N1[C@H](Cn2cncn2)C[C@@H]2CN(Cc3nccs3)CC[C@@H]21`, 10%; with `CCN1C(=O)C[C@@H]2[C@@H]1CCN2S(=O)(=O)Cc1ccc(C)cc1`, -6.22%.
With `CNC(=O)c1cc2c(nc1NCC1CC1)CCN(c1ncccn1)CC2` the figure was 0.283%; with `CS(=O)(=O)NC[C@]12COC[C@H]1CN(C(=O)Cc1ccccc1F)C2`, -2.57%; with `Cc1c(-c2cc(C(F)F)nc3sc(C(N)=O)c(N)c23)cnn1C`, 10.1%.
Consider `CCC(=O)Nc1nnc(CCOc2ccccc2)s1`, for which the cytotoxicity at 10 µM is 7.16%.
With `COc1ccccc1N1CCN(C(=O)c2ccoc2)CC1`, the cytotoxicity at 10 µM turned out to be 11.5%.
As for `Cc1cc(F)ccc1N1CCCC(NS(=O)(=O)CCCF)C1=O` (centres undefined), the figure is -3.14%.
Consider `CN(CC(=O)NCc1cc2ccccc2o1)S(C)(=O)=O`, for which the cytotoxicity at 10 µM worked out at 4.59%.
For the compound `Cc1cc(NCc2cn(C)nc2-c2cccnc2)n(C)n1`, the cytotoxicity at 10 µM is 12%.
With `NC(=O)C1CCN(CCCc2ccc(C(F)(F)F)cc2)CC1` the figure was -0.85%; with `CCN(CC)c1ccc(CNC(=O)c2ccccn2)cn1`, 10.8%; with `O=C(c1cnc(NCC2CCCO2)c(Cl)c1)N1CCOCC1` (centres undefined), 0.0875%.
With `c1nc(N2CCCC(Cn3cncn3)C2)c2ccsc2n1` (centres undefined) the figure was 5.68%.
For `Cc1ccc(OCCNc2cccc(C(=O)N3CCOCC3)c2)cc1`, the cytotoxicity at 10 µM was found to be 4.14%.
As for `COC(=O)[C@H](C)NC(=O)Cc1c(C)nc2c(c1C)c(=O)[nH]n2C`, the figure is 10.7%; as for `CN(CC(N)=O)S(=O)(=O)c1ccc(F)cc1F`, 4.26%; as for `CCn1cnnc1C1CCN(C(=O)c2cnn(C(C)(C)C)c2)CC1`, 4.78%.
Turning to `CCOC(C)c1nc(Cn2cc(C(=O)NC)ccc2=O)cs1` (centres undefined), the cytotoxicity at 10 µM is -0.315%.
On to `CN(Cc1nnc(C2CC2)o1)C(c1ccc(F)cc1)c1cccnc1` (centres undefined), for which the cytotoxicity at 10 µM was -4.06%.
As for `Cc1ccccc1C(C)(C)CNC(=O)CCSc1nnnn1C`, the figure is 6.51%.
On to `Cc1nc(O)ccc1C(=O)NCc1ncoc1C`, for which the cytotoxicity at 10 µM amounted to 5.68%.
For `Cc1[nH]ccc1C(=O)NCc1ncoc1C`, the cytotoxicity at 10 µM is -2.45%.
For the compound `O=C(c1ccc[nH]1)N1CCCn2c(nnc2Cn2cccn2)C1`, the cytotoxicity at 10 µM was found to be 8.06%.
For the compound `CCOC[C@@H]1CC[C@H]2[C@H](CCN2S(=O)(=O)c2ccc(F)cc2)O1`, the cytotoxicity at 10 µM came out at 1.39%.
In the case of `CCc1nc(C)c([C@H]2CN(C)C[C@@H]2C(=O)NCc2ccccn2)[nH]1`, the cytotoxicity at 10 µM was 2.77%.
As for `COc1ccc(C2(C(=O)N3C[C@@H](C(=O)O)[C@H](C(C)C)C3)CC2)cc1`, the cytotoxicity at 10 µM is -8.36%.
With `COc1ccc(-c2ccc(C(=O)N3CCC[C@@H]3CO)o2)cc1` the figure was 7.44%; with `COCCc1nc(CN2CC(C)(c3ccccc3)CCC2=O)no1` (centres undefined), -3.07%; with `N#Cc1cccnc1N1CCCC(CO)(Cc2ccccc2F)C1` (centres undefined), 4.01%.
For `Cc1ccc(C2CCCN2S(=O)(=O)N(C)CCc2ccccn2)o1` (centres undefined), the cytotoxicity at 10 µM is -5.31%.
With `O=C(NCCCn1cncn1)N1CCC(N2CCCCC2)CC1` the figure was -7.01%.
`COCCC(=O)N1CCn2cc(CN3CCN(C)CC3)nc2C1`: the cytotoxicity at 10 µM was -3.13%.
